# According to the EternaBench riboswitch data:
# Tested on: MS2 coat protein
# Assay: apparent Kd, MS2 coat protein; higher = weaker binding; RNA-MaP array; tryptophan 2.4 mM where present
# How it was run: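 The apparent Kd is the median of filtered binding-curve fits, one per cluster, to green signal normalised to red-channel RNA signal and control-cluster median Fmax. The clusters were on Illumina sequencing chips, and stalled E. coli RNA polymerase had transcribed the designs on them. Titration used SNAP-549-labelled MS2 coat protein from 0.7 or 1.5 nM, doubling to 3 µM, without and then with constant ligand, in 100 mM Tris-HCl pH 7.5, 80 mM KCl, 4 mM MgCl2, BSA, DTT, yeast tRNA and Tween-20.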
# [1] = designed as: OFF switch for tryptophan, no ligand
# [2] = ligand present: tryptophan, designed as: OFF switch for tryptophan
# [3] = designed as: ON switch for tryptophan, no ligand
# [4] = ligand present: tryptophan, designed as: ON switch for tryptophan
Sequence,apparent Kd [1] [µM],apparent Kd [2] [µM],apparent Kd [3] [µM],apparent Kd [4] [µM]
UAACAUGAGGAUCACCCAUGUAUACUAAGUCGAGGACCGGUACGGCCGCCACUCGAACUUCAAGAAUAGGCGGUAAAUGUAAGUA,0.0115,0.0133,,
AAAUGUACGUCGGCCGCCACUGCGCUGAAGACAGUCACAUGAGGAUCACCCAUGUACGACAAGGGUAGGACCGGGAUGUGAGGGU,,,0.0914,0.0447
UGUCGGCGUAAGUUGGCAUGUCUUGCUGGUCGAGGACCGGUACGGCCGCCACUCGAUCCUUCGCACAUGAGGAUCACCCAUGUUG,,,0.0183,0.0171
ACCGCGGUAUCGGCCGCCACUUGUGGGUUAAAUCUGGUACAUGAGGAUCACCCAUGUGUCUCCUCGAGGACCGGGAUAGCGUGAC,,,0.158,0.0239
AAUGUAUGCCACAUGAGGAUCACCCAUGUGCGAGGACCGGUACGGCCGCCACUCGGUCGGUGGUUAAUGAAGAUAUACAAUAAUG,0.0115,0.0155,,
UUCUUUAAGUCGGCCGCCACUGAAACAUGAGGAUCACCCAUGUAAAUUUGGGAGUAGGUAUAUUACAGGACCGGGACUAUAGUAA,0.03,0.0548,,
UUGCCCAGUACGGCCGCCACUGUGUGCAGGGAACCCAGGUCCACAUGAGGAUCACCCAUGUACAGCAGGACCGGGUACUUGCAAU,0.00903,0.0117,,
ACAUGAGGAUCACCCAUGUUUGAUGUUCCUCGAGGACCGGUACGGCCGCCACUCGAACGAGUGGCGCGCGAGUGCGCACUCGCGC,,,0.0122,0.0125
GAUACUAUGAAAGUAGUAUCUACGUGUUGACGAGGACCGGUACGGCCGCCACUCGACAUGAGGAUCACCCAUGUAUAGAAUAUGU,,,0.0206,0.0148
CCUAUGCAGUCGGCCGCCACUGAUAAAGUUAUCUUUACCUCAGAAACAUGAGGAUCACCCAUGUACAGGACCGGGACUGUAUAGG,0.0127,0.0198,,
UGGGUACCGACGGCCGCCACUGACUAUAGACAUGAGGAUCACCCAUGUAGAGAUCCUAGACUACCCAGGACCGGGUCUGGUGCUA,0.124,0.22,,
AGAAUAUAGUCGGCCGCCACUCUACAAACAUGAGGAUCACCCAUGUUCACAUAGUGGAAACACAUGAGGACCGGGACAUAGGCAU,,,0.0156,0.0142
AUGCAUAGCACGGCCGCCACUCCAUGUAAACAUGAGGAUCACCCAUGUAAUUUGGAUGUUUUAUAGAGGACCGGGUGAAAUGCAA,0.00888,0.0151,,
UAUUAUCAGUCGGCCGCCACUGACACAUGAGGAUCACCCAUGUAAUUUGGGUUAUAUAUAAAUUACAGGACCGGGACAAAUGCUA,0.341,0.28,,
AAUAAUAUCCUCAUGUGAGUCGUACCAUAACGAGGACCGGUACGGCCGCCACUCGAACAUGAGGAUCACCCAUGUAGGUAUGAUA,,,0.0859,0.2
AAUCAUGAAAACAUGACAUGAGGAUCACUCCGAGGACCGGUACGGCCGCCACUCGCGAGGAGGCGGACAUGAGGAUCACCCAUGU,,,0.254,0.0663
AUGGAGACCUCGGCCGCCACUCUCCAUGAGGAUCUCCCAUGUAACAUGAGGAUCACCCAUGUGCUGAGGACCGGGAGGUCCUGAA,,,0.0106,0.012
AACAUGAGGAUCACCCAUGUCCUCAUGAUUCGAGGACCGGUACGGCCGCCACUCGGUCCUCGCGAGGAGGAGUCAAAGACUCCAA,,,0.178,0.393
AUGGAGACCUCGGCCGCCACUCUCCAUGAGGAUCUCCCAUGUAACAUGAGGAUCACCCAUGUACUGAGGACCGGGAGGUCCUUGA,,,0.0099,0.0108
CGCGGUUGAGAUGGGCCUUUGAUAAGUCUGCGAGGACCGGUACGGCCGCCACUCGAGGACAUGAGGAUCACCCAUGUACUUCGCG,0.0473,0.0178,,
UGAUACCAGUCGGCCGCCACUACAUGAGGAUCACCCAUGUAUGGGUCAAUGCUAGAUACUAGCAGUAGGACCGGGACUGGUAUCU,0.0114,0.0361,,
AUGACUCACAAAGAAGAUAAAAUGGGUGAACGAGGACCGGUACGGCCGCCACUCGGACAUGAGGAUCACCCAUGUCCAUGUGCAA,0.0221,0.0288,,
GGUUACUCUACGGCCGCCACUGAACAUGAGGAUCACCCAUGUAAUGUUCAGACGUCUUUAGACGACAGGACCGGGUAGUGUAACC,,,0.178,0.151
CCUAUGCAGUCGGCCGCCACUGAACAUGAGGAUCACCCAUGUAUAUAAAGAUCCUGAUAUAAUAACAGGACCGGGACUGUAUAGG,0.0597,0.157,,
